In the library only some 4.5% were active in any assay of this set; here they are far more common.
MrgX1 ag = activates human MrgX1 receptor signaling. Q96LB2. MrgX1-HEK293 cells, Fluo-4 calcium fluorescence, agonist mode; active compounds read high. B-score at 10 µM. hit rate 0.44% among 310,000;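 active = calcium response B-score plate-corrected fluorescence ratio at least 3 library SD, with starting fluorescence B-score inside 5 SD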
Target sequence (Q96LB2 whole entry, looked up): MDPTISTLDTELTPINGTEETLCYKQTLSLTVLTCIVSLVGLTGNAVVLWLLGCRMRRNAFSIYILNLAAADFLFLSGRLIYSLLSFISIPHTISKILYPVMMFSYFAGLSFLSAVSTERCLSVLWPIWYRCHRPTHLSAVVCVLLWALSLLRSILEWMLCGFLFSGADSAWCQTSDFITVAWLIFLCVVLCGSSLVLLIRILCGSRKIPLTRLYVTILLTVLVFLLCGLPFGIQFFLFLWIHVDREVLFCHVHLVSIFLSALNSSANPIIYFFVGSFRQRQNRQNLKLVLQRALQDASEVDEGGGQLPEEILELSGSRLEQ
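System – MrgX1-expressing HEK293 cells · Incubation – cells plated overnight, dye loaded 0.5 h 37 °C, 0.5 h room temperature · Technique – kinetic Fluo-4 NW fluorescence of intracellular calcium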
RGS4 inh = inhibitors of human RGS4 | hit rate 0.45% among 310,000 | HEK293 M3R/RGS4 inducible, Fluo-4 calcium flux; active compounds read high; triggered by carbachol at its EC20 | B-score at 10 µM | AID 463165;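 active = B-score, a plate-corrected calcium signal, over three deviations above library mean, with baseline fluorescence within five deviations of library mean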;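 note: RGS4 expression induced by doxycycline in cells with stable M3 receptor; B-score is computed from the integrated fluorescence ratio over baseline after carbachol; higher B-score means a larger calcium signal and so more RGS4 inhibition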
PHOSPHO1 block = inhibitors of human PHOSPHO1 phosphatase; recombinant PHOSPHO1, absorbance phosphatase assay; Q8TCT1; hit rate 1.1% among 290,000; inhibition, % at 13.3 µM; in the data active = inhibition above about 60%
Target sequence (Q8TCT1 whole entry, looked up): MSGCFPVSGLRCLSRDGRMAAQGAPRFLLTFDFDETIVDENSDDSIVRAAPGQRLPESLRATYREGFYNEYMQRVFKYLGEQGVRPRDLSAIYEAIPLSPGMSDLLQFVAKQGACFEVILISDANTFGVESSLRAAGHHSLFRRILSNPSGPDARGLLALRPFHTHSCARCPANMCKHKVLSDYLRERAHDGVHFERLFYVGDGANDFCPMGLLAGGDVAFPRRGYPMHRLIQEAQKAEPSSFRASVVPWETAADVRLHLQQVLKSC
MrgX1 PAM = human MrgX1 positive allosteric modulation, primary screen; MrgX1-HEK293, Fluo-4 calcium flux, FDSS; active compounds read high; B-score at 10 µM; hit rate 0.63% among 310,000;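 active = plate-corrected calcium response at least 3 library SD above typical, normal starting fluorescence, not activating the receptor alone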;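 note: compound read alongside a low EC10 to EC30 dose of BAM8-22 agonist; peak minus trough fluorescence over baseline measured at the second addition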
RGS4 pot = potentiators or activators of RGS4; HEK293 M3R/inducible RGS4, carbachol calcium flux Fluo4; active compounds read low; B-score at 10 µM; hit rate 0.92% among 310,000; AID 463111;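 active = B-score of the integrated calcium signal more than 4 SD below the library mean, with starting fluorescence not abnormally high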;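 note: negative B-score means reduced calcium response which marks RGS4 activation or potentiation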
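Assay system: HEK293 FlpIn-TREx cells, stable M3R, doxycycline-inducible RGS4 / Probe or stimulus: carbachol, ECmax concentration / Times: overnight RGS4 induction, 30 min dye load 37 °C, 20 min compound RT / Signal: kinetic calcium fluorescence imaging with Fluo4-AM dye, 2 µM / Measure: Agonist-evoked peak-minus-minimum fluorescence over baseline, integrated ratio, B score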
MrgX1 antag = human MrgX1 receptor antagonism, primary screen; Q96LB2; MRGX1-HEK293 calcium flux, Fluo-4, BAM8-22 antagonism; active compounds read low; B-score at 10 µM; hit rate 1.3% among 310,000; AID 588676;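 active = calcium-response B-score plate-corrected more than 3 library SD below zero, starting fluorescence within 5 deviations, no agonist response on first addition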;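 note: peak minus trough fluorescence over baseline after final BAM8-22 challenge near maximal dose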
MrgX1 allo conf = confirmation of human MrgX1 receptor positive allosteric modulators. shares compounds with MrgX1 PAM. MrgX1-HEK293, Fluo-4 calcium fluorescence, FDSS. activation (ratio percentage), % at 10 µM. hit rate 13% among 1,200;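 active = ratio at least 3 SD above the weak peptide control, stable starting fluorescence, no direct agonism earlier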;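 note: compound followed by low BAM8-22 agonist challenge near EC20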
MrgX1 antag conf = reconfirmed antagonist of human MrgX1 receptor signaling | shares compounds with MrgX1 antag | MrgX1-HEK293, BAM8-22 calcium flux, Fluo-4; active compounds read low | remaining BAM8-22 calcium response % of control (active compounds read low), % at 10 µM | hit rate 19% among 2,300;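 active = remaining agonist calcium response no higher than 100% minus 3 SD of agonist-only control wells, with starting fluorescence near control levels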;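 note: agonist BAM8-22 given at a near maximal EC90 to ECmax level; peak minus minimum fluorescence divided by baseline after agonist addition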
HEK293 Ca flux = MrgX1 antagonist counter-screen hit in parental HEK293 cells. shares compounds with MrgX1 antag. Fluo-4 calcium fluorescence, FDSS. fluorescence ratio F(max-min)/F0 at 10 µM. hit rate 2% among 4,000;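 active = duplicate-averaged calcium fluorescence ratio at least three times the standard deviation of buffer wells, a nonspecific response in parental cells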
HEK293 Ca counter = counter-screen for MrgX1 allosteric activators: effect in parental HEK293 cells; shares compounds with MrgX1 antag; parental HEK293 calcium flux, Fluo-4 fluorescence ratio; active compounds read high; fluorescence ratio F(max-min)/F0 at 10 µM; hit rate 0.4% among 4,000; AID 624114;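 active = calcium fluorescence ratio, averaged over duplicates, at least 3 SD of the buffer-well ratio, meaning a nonspecific response in receptor-free cells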;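 note: untransfected parental HEK293 lacking MrgX1 used as counterscreen for MrgX1 allosteric activators; fluorescence change taken during the second addition on a kinetic imager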
HEK293 Ca cntr2 = MrgX1 activator counter-screen hit in parental HEK293 cells; shares compounds with MrgX1 antag; Fluo-4 calcium fluorescence (FDSS); active compounds read high; fluorescence ratio F(max-min)/F0 at 10 µM; hit rate 8.7% among 4,000; AID 624115;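 active = calcium fluorescence ratio at least three times the spread of buffer wells, meaning a non-specific response in parental cells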
Numbers stand for hits; 0 = inactive; - = not tested or not shown.

SMILES	MrgX1 ag	RGS4 inh	PHOSPHO1 block	MrgX1 PAM	RGS4 pot	MrgX1 antag	MrgX1 antag conf	HEK293 Ca flux	HEK293 Ca counter	HEK293 Ca cntr2	others
Cc1ccc(NC(=O)C(=O)NCCOc2ccc(Cl)cc2)c(C)c1	0	0	0	9.6	0	0	-	0	0	0	MrgX1 allo conf=0
O=S(=O)(NCc1ccc(F)cc1)c1ccc(-n2cnnn2)cc1	0	0	0	0	0	0	-	-	-	-
CNCCOc1ccccc1-c1ccccc1	0	0	0	0	0	0	-	-	-	-
O=C(Nc1nc2ccc(F)cc2s1)c1cccs1	0	0	0	9.3	0	0	-	0	0	0	MrgX1 allo conf=0
COc1ccc(Nc2cccc3ccccc23)cc1	0	0	-	21.1	0	0	-	0	0	0	MrgX1 allo conf=0
O=C(Nc1ccc2c(c1)OCCO2)c1cc(-c2ccccc2)nc2ccccc12	0	0	0	0	0	-5.04	0	0	0	0
Cc1cc(NC(=O)C(C)SCC(=O)Nc2ccccc2N2CCCC2)no1 (stereo not drawn)	0	0	-	0	0	-11	76%	0	0	0
O=C(CSc1nnc(NC(=O)c2cc(Br)ccc2Cl)s1)NCC1CCCO1 (stereo not drawn)	0	0	0	0	0	-12.7	0	0	0	0
Cc1ccc(-c2nnc(CSc3nnc(C)s3)o2)cc1	0	0	0	0	0	-5.88	0	0	0	0
Cc1cc2c(c(SCC(N)=O)n1)C(=O)OC2	0	0	0	6.7	0	0	-	0	0	0	MrgX1 allo conf=0
CCc1cccc(CC)c1NC(=O)CSc1nc2ccc(N3C(=O)C4C5C=CC(C5)C4C3=O)cc2s1 (stereo not drawn)	0	0	0	0	0	-8.16	0	0	0	0
OCCC1CN(Cc2ccon2)CCN1Cc1ccc(F)c(F)c1 (stereo not drawn)	0	0	0	0	0	-8.45	0	0	0	0
COC(=O)C1CCN(C(=O)C(C)Oc2ccc(Cl)cc2Cl)CC1 (stereo not drawn)	0	0	0	0	0	-9.9	0	0	0	0
CC(=O)OCC1CCCC2=C(C)C(=O)CCC21COC(C)=O (stereo not drawn)	0	0	0	0	0	0	-	-	-	-
COc1ccc(/C=C2\CCCC(C(=O)C(F)(F)F)=C2O)cc1	0	0	0	0	0	0	-	-	-	-
CC(C)(C)NC(=O)CN(C(=O)c1csnn1)c1cccc2c1CCCC2	0	0	0	0	0	0	-	-	-	-
O=C(COC(=O)c1cccs1)c1ccccc1	0	0	0	18	0	0	-	0	0	0	MrgX1 allo conf=0
COc1ccccc1NC(=O)c1cc(Cl)ccc1NC(=O)c1ccco1	0	0	0	0	0	0	-	-	-	-
CCOC(=O)c1cnc(Nc2nc3ccccc3o2)nc1CSc1nnc(C)s1	0	0	-	0	0	-5.27	0	0	0	0
CSCCC(NC(=O)c1ccccc1)C(=O)N1CCN(C(c2ccccc2)c2ccccc2)CC1 (stereo not drawn)	0	0	0	0	0	0	-	-	-	-
CCOC(=O)C(=O)Nc1nnc(CCc2ccccc2)s1	0	0	0	7.7	0	0	-	0	0	0	MrgX1 allo conf=0
CC(=O)Nc1ccc(S(=O)(=O)NCc2nc(-c3cccc(C)c3)no2)cc1	0	0	0	0	0	0	-	-	-	-
CCCSc1nc2c(c(=O)[nH]c(=O)n2C)n1Cc1ccccc1	0	0	0	0	0	0	-	-	-	-
COc1cccc(OC)c1C(=O)Nc1cccc(-c2nc3ccccc3[nH]2)c1	0	0	0	7.1	0	0	-	0	0	0	MrgX1 allo conf=0
COc1cc(C(=O)NCC2CCCO2)ccc1OCc1ccc(Cl)cc1Cl (stereo not drawn)	0	0	-	0	0	0	-	-	-	-
SMILES	MrgX1 ag	RGS4 inh	PHOSPHO1 block	MrgX1 PAM	RGS4 pot	MrgX1 antag	MrgX1 antag conf	HEK293 Ca flux	HEK293 Ca counter	HEK293 Ca cntr2	others
Cc1c(Cl)c([N+](=O)[O-])nn1CCCC(=O)Nc1c(Cl)cccc1Cl	0	0	0	0	0	0	-	-	-	-
CCCn1c(SCC(N)=O)nc2c(c1=O)C1(CCCC1)Cc1ccccc1-2	0	0	0	0	0	0	-	-	-	-
O=C(Nc1cnccc1C(F)(F)F)NC1CCCCC1	0	0	0	0	0	0	-	-	-	-
COC(=O)C(NC(C)=O)(Nc1nc2c(C)cc(C)cc2s1)C(F)(F)F (stereo not drawn)	0	0	0	17	0	0	-	0	0	0	MrgX1 allo conf=0
Cc1ccc(-c2noc(CCC(=O)NC3CC3)n2)cc1	0	0	0	0	0	0	-	-	-	-
CCc1nn2c(N)c(/C=C3\C=Nc4ccccc43)c(=O)nc2s1	0	0	0	6.8	0	0	-	0	0	0	MrgX1 allo conf=12%
NC(=O)c1nsc(C(=O)N(CC(=O)NCc2ccccc2)c2ccc(F)cc2)c1N	0	0	0	0	0	0	-	-	-	-
Cc1ccc(S(=O)(=O)N(C)C)cc1NC(=S)N1CCc2ccccc21	0	0	0	11	0	0	-	0	0	0	MrgX1 allo conf=0
O=C(c1cccc2ccccc12)C1CCCN(C(=O)c2ccc(N3CCOCC3)cc2)C1 (stereo not drawn)	0	0	0	0	0	0	-	-	-	-
O=C(NNC(=O)C1CCCCC1)c1ccc(Br)cc1	0	0	0	0	0	0	-	-	-	-
CN1CCN(C(=S)NC(=O)c2ccccc2Cl)CC1	0	0	0	0	0	0	-	-	-	-
Cc1nnc(Sc2c(N)n(C)c(=O)n(C)c2=O)s1	0	0	0	11	0	0	-	0	0	0	MrgX1 allo conf=0
Cc1cc(C)cc(NC(=O)Nc2ccc3c(c2)N(C)C(=O)CS3)c1	0	0	0	0	0	0	-	-	-	-
COc1ccc(/C=C/c2nc3cc(-c4ccccc4)ccc3o2)cc1O	0	0	0	0	0	-4.55	0	0	0	0
COCCn1nnnc1C(c1ccc(OC)cc1)N1CCN(c2ccccc2F)CC1 (stereo not drawn)	0	0	0	0	0	-5.71	0	0	0	0
C=CCn1c(N)nc2ccccc21	0	0	0	0	0	-4.6	0	0	0	0
CC(C)Cc1cc(CN2CCC(CO)(Cc3ccccc3)CC2)[nH]n1	0	0	0	0	0	0	-	-	-	-
Cc1nn(C(=O)c2cccs2)c(N)c1-c1ccccc1	0	0	0	9.31	0	0	-	0	0	0	MrgX1 allo conf=0
